From ChEMBL document CHEMBL3779800 (ACS Med Chem Lett, 2016)

Legend:
[1] = target: T1, Amine oxidase [flavin-containing] A (Homo sapiens, UniProt P21397); experiment: Competitive inhibition of recombinant human MAO-A using p-tyramine as substrate preincubated for 15 mins followed by substrate addition by Lineweaver-Burk plot analysis
T1 sequence (P21397 whole entry): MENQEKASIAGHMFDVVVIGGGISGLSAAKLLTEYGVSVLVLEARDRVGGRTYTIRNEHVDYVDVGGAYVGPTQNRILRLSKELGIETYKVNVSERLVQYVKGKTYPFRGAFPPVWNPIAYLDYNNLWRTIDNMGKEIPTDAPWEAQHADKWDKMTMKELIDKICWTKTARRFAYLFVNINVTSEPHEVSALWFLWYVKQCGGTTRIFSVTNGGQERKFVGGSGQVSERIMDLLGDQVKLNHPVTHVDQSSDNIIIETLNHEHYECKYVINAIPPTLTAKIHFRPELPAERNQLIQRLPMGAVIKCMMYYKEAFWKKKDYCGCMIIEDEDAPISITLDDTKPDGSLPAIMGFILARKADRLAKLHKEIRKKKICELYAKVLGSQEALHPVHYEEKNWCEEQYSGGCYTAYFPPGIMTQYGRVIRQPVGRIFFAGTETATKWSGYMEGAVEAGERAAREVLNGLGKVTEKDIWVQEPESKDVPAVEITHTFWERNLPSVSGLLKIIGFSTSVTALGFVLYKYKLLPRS

[2] = target: T1, Amine oxidase [flavin-containing] A; experiment: Reversible inhibition of recombinant human MAO-A using p-tyramine as substrate incubated for 1 hr by centrifugation ultra filtration method
[3] = target: T2, Amine oxidase [flavin-containing] B (Homo sapiens, UniProt P27338); experiment: Inhibition of recombinant human MAO-B using p-tyramine as substrate assessed as H2O2 production preincubated for 15 mins followed by substrate addition measured for 15 mins by amplex red assay
T2 sequence (P27338 whole entry): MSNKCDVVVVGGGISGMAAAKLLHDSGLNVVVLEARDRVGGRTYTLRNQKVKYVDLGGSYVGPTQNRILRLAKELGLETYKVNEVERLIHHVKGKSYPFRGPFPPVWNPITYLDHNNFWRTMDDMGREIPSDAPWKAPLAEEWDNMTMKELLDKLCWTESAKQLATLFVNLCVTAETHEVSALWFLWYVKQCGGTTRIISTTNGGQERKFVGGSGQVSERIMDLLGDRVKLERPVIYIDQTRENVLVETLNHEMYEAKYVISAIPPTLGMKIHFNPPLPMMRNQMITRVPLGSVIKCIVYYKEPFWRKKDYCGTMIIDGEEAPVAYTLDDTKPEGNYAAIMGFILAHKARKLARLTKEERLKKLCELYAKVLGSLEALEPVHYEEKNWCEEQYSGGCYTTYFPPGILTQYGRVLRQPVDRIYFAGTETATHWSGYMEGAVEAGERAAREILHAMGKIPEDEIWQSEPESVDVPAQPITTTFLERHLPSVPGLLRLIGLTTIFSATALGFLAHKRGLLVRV

[4] = target: T1, Amine oxidase [flavin-containing] A; experiment: Inhibition of recombinant human MAO-A using p-tyramine as substrate assessed as H2O2 production preincubated for 15 mins followed by substrate addition measured for 15 mins by amplex red assay
In short: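 H2O2 formed from p-tyramine, a substrate shared by hMAO-A and hMAO-B, was measured with an Amplex Red MAO kit. Compounds were checked for direct reaction with the Amplex Red reagent. They were also checked for resorufin quenching by combining the highest compound concentration with various resorufin concentrations. Protein was determined by Bradford with BSA standard. Values are mean ± SEM of three independent experiments.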

Homo sapiens = species on record: Homo sapiens; experiment: Selectivity index, ratio of Ki for recombinant human MAO-A to Ki for recombinant human MAO-B
In short: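 SI is Ki(MAO-A)/Ki(MAO-B). Each Ki comes from the Amplex Red H2O2 assay with p-tyramine substrate and is the mean ± SEM of three independent experiments. Racemates were tested. A lower SI indicates MAO-A preference and a higher SI indicates MAO-B preference.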

[5] = target: T1, Amine oxidase [flavin-containing] A; experiment: Irreversible inhibition of recombinant human MAO-A using p-tyramine as substrate incubated for 1 hr by centrifugation ultra filtration method
In short: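 Reversibility of hMAO-A inhibition assessed by a centrifugation-ultrafiltration method. Enzyme activity was read as H2O2 production from p-tyramine using Amplex Red fluorescence. Compounds were checked for direct reaction with Amplex Red and for resorufin quenching, tested at their maximum concentration against various resorufin concentrations. Racemic compounds were used.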

[6] = target: T1, Amine oxidase [flavin-containing] A; experiment: Suicide inhibition of recombinant human MAO-A using p-tyramine as substrate preincubated for 15 mins followed by substrate addition by Lineweaver-Burk plot analysis

SMILES | inhibition (INH) [1] | inhibition (INH) [2] | Ki [3] [µM] | Ki [4] [µM] | Ratio Ki (Homo sapiens) | inhibition (INH) [5] | inhibition (INH) [6]
COc1cc(C2=NN(C(=S)Nc3ccccc3)C(c3ccccc3)C2)ccc1O (racemic) | Active | Active | 15.9 | 0.55 | 0.035 |  | 
COc1cc(C2=NN(C(C)=O)C(c3ccccc3)C2)ccc1O (racemic) | Active | Active |  | 3.87 |  |  | 
COc1cc(C2=NN(C(=N)N)C(c3ccccc3)C2)ccc1O (racemic) | Active | Active | 201 | 9.55 | 0.047 |  | 
COc1cc(C2=NN(c3ccccc3)C(c3ccccc3)C2)ccc1O (racemic) | Active | Active |  | 2.16 |  |  | 
COc1cc(C2=NN(C(=O)Oc3ccccc3)C(c3ccccc3)C2)ccc1O (racemic) | Active | Active | 4 | 0.29 | 0.073 |  | 
COc1cc(C2=NN(C(N)=S)C(c3ccccc3)C2)ccc1O (racemic) | Active | Active | 2.78 | 2.58 | 0.928 |  | 
COc1cc(C2=NNC(c3ccccc3)C2)ccc1O (racemic) | Active | Active | 0.35 | 5.02 | 14.3 |  | 
O=C(NCCN1CCOCC1)c1ccc(Cl)cc1 [MOCLOBEMIDE] | Active | Active |  |  |  |  | 
C#CCN(C)[C@H](C)Cc1ccccc1 [SELEGILINE] |  |  |  |  |  | Active | Active
COc1cc(C2=NN(C(=O)c3ccccc3)C(c3ccccc3)C2)ccc1O (racemic) | Active | Active | 41 | 4.25 | 0.104 |  | 
COc1cc(C2=NN(S(=O)(=O)c3ccc(C)cc3)C(c3ccccc3)C2)ccc1O (racemic) | Active | Active | 5900 | 0.06 | 1.02e-05 |  | 
CCOC(=O)N1N=C(c2ccc(O)c(OC)c2)CC1c1ccccc1 (racemic) | Active | Active | 201 | 0.44 | 0.002 |  | 
COc1cc(/C=C/C(=O)CC(=O)/C=C/c2ccc(O)c(OC)c2)ccc1O [CURCUMIN] | Active | Active |  |  |  |  | 
